Experiment [1] concerns Stenotrophomonas maltophilia. The experiment can be described thus: Antimicrobial activity against Stenotrophomonas maltophilia ATCC 13637 after 18 to 24 hrs by alamar blue assay. The format is functional. To be noted: Stenotrophomonas maltophilia, ATCC 13637; read-out: MIC. Put shortly:
(§1)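 Broth microdilution per NCCLS in Mueller-Hinton broth, 8-point twofold dilutions, 384-well format. Exponential-phase cells at 5 × 10^5 cells/ml incubated with compound 18–24 h at 37 °C, then 20% Alamar blue added and fluorescence read. MIC90 taken as the lowest concentration preventing at least 90% bacterial growth.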

Experiment [2] relates to Staphylococcus aureus. The experiment is described as follows: Antimicrobial activity against methicillin-resistant Staphylococcus aureus isolate NTUH4722 after 18 to 24 hrs by alamar blue assay. The format is functional. Put shortly:
(§2)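 Broth microdilution per NCCLS standard, Mueller-Hinton broth, 8-point twofold dilutions; exponentially growing cells at 5 10^5 cells/ml with compound, 18–24 h at 37 C; 20% Alamar blue added, fluorescence read; MIC90 taken as lowest concentration preventing at least 90% growth.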
A general note: The colour change of resazurin is a common sign of viable cells or microbes.

Experiment [3] has as its system Staphylococcus aureus. The experiment is described as follows: Antimicrobial activity against methicillin-resistant Staphylococcus aureus ATCC 33592 after 18 to 24 hrs by alamar blue assay. The format is functional. To be noted: Staphylococcus aureus, ATCC 33592; read-out: MIC. Put shortly:
as §2

The test system of another experiment is Bacillus subtilis. The experiment is described as follows: Antimicrobial activity against Bacillus subtilis ATCC 23857 after 18 to 24 hrs by alamar blue assay. The format is functional. Put shortly: as §1
Experiment [4] deals with Mycolicibacterium smegmatis. The experiment is described as follows: Antimicrobial activity against Mycobacterium smegmatis BCRC 11565 after 18 to 24 hrs by alamar blue assay. To be noted: Mycolicibacterium smegmatis, BCRC 11565; read-out: MIC. In kind it is functional. In outline:
as §1

The next experiment deals with Escherichia coli. The experiment is described as follows: Antimicrobial activity against Escherichia coli ATCC […] after 18 to 24 hrs by alamar blue assay. In kind it is functional. To be noted: Escherichia coli; read-out: MIC. In outline:
as §1

In another experiment the test system is Pseudomonas aeruginosa. The experiment is described as follows: Antimicrobial activity against Pseudomonas aeruginosa ATCC 25619 after 18 to 24 hrs by alamar blue assay. In kind it is functional. To be noted: Pseudomonas aeruginosa, ATCC 25619; read-out: MIC. In outline:
as §1

Experiment [5] has as its system Staphylococcus aureus. The experiment is described as follows: Antimicrobial activity against oxacillin- and methicillin-resistant Staphylococcus aureus isolate Sa-OXA-R2 after 18 to 24 hrs by alamar blue assay. The format is functional. In outline:
as §2

Another experiment concerns Acinetobacter baumannii. The experiment is described as follows: Antimicrobial activity against Acinetobacter baumannii ATCC 49139 after 18 to 24 hrs by alamar blue assay. The format is functional. To be noted: Acinetobacter baumannii, ATCC 49139; read-out: MIC. Put shortly: as §1
The test system of a further experiment is Serratia marcescens. The experiment can be described thus: Antimicrobial activity against Serratia marcescens ATCC 14756 after 18 to 24 hrs by alamar blue assay. In kind it is functional. To be noted: Serratia marcescens, ATCC 14756; read-out: MIC. Put shortly: as §1
The subject of experiment [6] is Staphylococcus aureus. The experiment is described as follows: Antimicrobial activity against Staphylococcus aureus ATCC 29213 after 18 to 24 hrs by alamar blue assay.
Experiment [7] in a line: Inhibition of transglycosylase assessed as inhibition of NBD- labelled lipid II polymerization. Put shortly:
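100 µM NBD-labelled lipid II incubated 30 min with full-length PBP (EC, SA or Mtb) and 10 ng/µl N-acetylmuramidase in 50 mM Tris-HCl pH 8.0, 10 mM MgCl2, 0.1% Triton X-100, 10% DMSO, 15% MeOH. Supernatant run on anion-exchange HPLC with 20 mM–0.5 M ammonium acetate gradient. Inhibition calculated from substrate peak-area percentage. IC50 determined. S. aureus strains share one SA enzyme.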

Values after ≈ are worked out from the molar mass of the structure shown.

Turning to `O=C(Nc1ccc(Oc2ccc3ccccc3c2Cl)c(Cl)c1)c1cc(I)cc(I)c1O`, the MIC in experiment [1] was 16 µg/mL (≈ 23.7 µM); against Staphylococcus aureus [2] it was at most 0.03 µg/mL; in the experiment on Staphylococcus aureus [3], 8 µg/mL (≈ 11.8 µM); in the experiment with Bacillus subtilis, below 0.03 µg/mL; in experiment [4], 0.5 µg/mL (≈ 0.74 µM); with Escherichia coli, 8 µg/mL (≈ 11.8 µM). Further, the MIC in the experiment on Pseudomonas aeruginosa was 16 µg/mL (≈ 23.7 µM); in the experiment on Staphylococcus aureus [5] it was at most 0.03 µg/mL; in the experiment with Acinetobacter baumannii, 16 µg/mL (≈ 23.7 µM); with Serratia marcescens it was 16 µg/mL (≈ 23.7 µM); against Staphylococcus aureus [6], 8 µg/mL (≈ 11.8 µM). For the same compound, in experiment [7], the IC90 was above 100 µM.

For `O=C(Nc1ccc(Sc2nc3ccccc3s2)c(Cl)c1)c1cc(Br)cc(Br)c1O`, the MIC was 16 µg/mL (≈ 28 µM) in [1]; at most 0.03 µg/mL in the experiment on Staphylococcus aureus [2]; at most 2 µg/mL with Staphylococcus aureus [3]; below 0.03 µg/mL in the experiment with Bacillus subtilis; 0.5 µg/mL (≈ 0.876 µM) in experiment [4]; 8 µg/mL (≈ 14 µM) with Escherichia coli. Moreover, the minimal inhibitory concentration (MIC) in the experiment on Pseudomonas aeruginosa was 16 µg/mL (≈ 28 µM); against Staphylococcus aureus [5], at most 0.03 µg/mL; in the experiment with Acinetobacter baumannii it was 16 µg/mL (≈ 28 µM); in the experiment on Serratia marcescens it was 16 µg/mL (≈ 28 µM); against Staphylococcus aureus [6] it was 4 µg/mL (≈ 7.01 µM). The concentration for an effect of 90% (IC90) in experiment [7] was determined as 100 µM.

Take `Cc1ccc(C(C)C)c(Oc2ccc(Cl)cc2NC(=O)c2cc(I)cc(I)c2O)c1`: the MIC in [1] is 16 µg/mL (≈ 24.7 µM); against Staphylococcus aureus [2] it was at most 0.03 µg/mL; in the experiment with Staphylococcus aureus [3], 0.5 µg/mL (≈ 0.772 µM); with Bacillus subtilis, below 0.03 µg/mL; in experiment [4] it was 0.5 µg/mL (≈ 0.772 µM); in the experiment on Escherichia coli, 8 µg/mL (≈ 12.4 µM). The MIC in the experiment with Pseudomonas aeruginosa was 16 µg/mL (≈ 24.7 µM); against Staphylococcus aureus [5], at most 0.03 µg/mL; in the experiment on Acinetobacter baumannii it was 16 µg/mL (≈ 24.7 µM); with Serratia marcescens, 16 µg/mL (≈ 24.7 µM); in the experiment with Staphylococcus aureus [6] it was 4 µg/mL (≈ 6.18 µM). In addition, the IC90 in [7] is 50 µM.

`O=C(Nc1ccc(S(=O)(=O)c2nc3ccccc3s2)c(Cl)c1)c1cc(Cl)cc(Cl)c1O`: the MIC in experiment [1] is 16 µg/mL (≈ 31.1 µM); against Staphylococcus aureus [2] it was at most 0.03 µg/mL; in the experiment with Staphylococcus aureus [3] it was 4 µg/mL (≈ 7.78 µM); in the experiment with Bacillus subtilis, below 0.03 µg/mL; in [4], 0.5 µg/mL (≈ 0.973 µM); in the experiment with Escherichia coli it was 8 µg/mL (≈ 15.6 µM). Moreover, the MIC is 16 µg/mL (≈ 31.1 µM) in the experiment with Pseudomonas aeruginosa; at most 0.03 µg/mL against Staphylococcus aureus [5]; 16 µg/mL (≈ 31.1 µM) in the experiment with Acinetobacter baumannii; 16 µg/mL (≈ 31.1 µM) in the experiment on Serratia marcescens; 8 µg/mL (≈ 15.6 µM) against Staphylococcus aureus [6]. Moreover, the concentration for an effect of 90% (IC90) in experiment [7] was found to be 100 µM.

With `O=C(Nc1cc(Cl)ccc1Oc1cccc2c(Br)cccc12)c1cc(Cl)cc(Br)c1O`, the MIC in experiment [1] was 16 µg/mL (≈ 27.5 µM); against Staphylococcus aureus [2], at most 0.03 µg/mL; with Staphylococcus aureus [3] it was at most 2 µg/mL; against Bacillus subtilis it was below 0.03 µg/mL; in [4], 0.5 µg/mL (≈ 0.859 µM); in the experiment on Escherichia coli, 8 µg/mL (≈ 13.7 µM). For the same compound, the MIC is 16 µg/mL (≈ 27.5 µM) in the experiment with Pseudomonas aeruginosa; at most 0.03 µg/mL against Staphylococcus aureus [5]; 16 µg/mL (≈ 27.5 µM) in the experiment on Acinetobacter baumannii; 16 µg/mL (≈ 27.5 µM) with Serratia marcescens; 4 µg/mL (≈ 6.87 µM) in the experiment with Staphylococcus aureus [6]. In addition, the IC90 in experiment [7] is 100 µM.

As for `O=C(Nc1ccc(Oc2ccc(Cl)c3cccnc23)c(Br)c1)c1cc(Br)cc(Br)c1O`, the MIC in [1] was 16 µg/mL (≈ 25.5 µM); against Staphylococcus aureus [2] it was at most 0.03 µg/mL; with Staphylococcus aureus [3], 16 µg/mL (≈ 25.5 µM); against Bacillus subtilis, below 0.03 µg/mL; in [4], 0.5 µg/mL (≈ 0.797 µM); in the experiment on Escherichia coli, 8 µg/mL (≈ 12.7 µM). In addition, the MIC with Pseudomonas aeruginosa is 16 µg/mL (≈ 25.5 µM); in the experiment on Staphylococcus aureus [5], at most 0.03 µg/mL; in the experiment on Acinetobacter baumannii, 16 µg/mL (≈ 25.5 µM); with Serratia marcescens, 16 µg/mL (≈ 25.5 µM); against Staphylococcus aureus [6], 32 µg/mL (≈ 51 µM). Besides, the concentration for an effect of 90% (IC90) in [7] stood at 50 µM.

Take `O=C(Nc1ccc(Oc2ccc(Br)c3ccccc23)c(Cl)c1)c1cc(Br)cc(Br)c1O`: the minimum inhibitory concentration (MIC) in [1] was 16 µg/mL (≈ 25.5 µM); with Staphylococcus aureus [2], at most 0.03 µg/mL; in the experiment on Staphylococcus aureus [3] it was at most 2 µg/mL; in the experiment on Bacillus subtilis it was below 0.03 µg/mL; in experiment [4] it was 0.5 µg/mL (≈ 0.798 µM); with Escherichia coli, 8 µg/mL (≈ 12.8 µM). In addition, the MIC with Pseudomonas aeruginosa is 16 µg/mL (≈ 25.5 µM); against Staphylococcus aureus [5], at most 0.03 µg/mL; in the experiment with Acinetobacter baumannii, 16 µg/mL (≈ 25.5 µM); in the experiment on Serratia marcescens it was 16 µg/mL (≈ 25.5 µM); against Staphylococcus aureus [6] it was 4 µg/mL (≈ 6.38 µM). Moreover, in [7], the IC90 was 100 µM.

Take `Cc1ccc(C(C)C)cc1Oc1ccc(Cl)cc1NC(=O)c1cc(Cl)ccc1O`: the MIC was 16 µg/mL (≈ 37.2 µM) in [1]; at most 0.03 µg/mL against Staphylococcus aureus [2]; 0.5 µg/mL (≈ 1.16 µM) with Staphylococcus aureus [3]; below 0.03 µg/mL in the experiment on Bacillus subtilis; 0.5 µg/mL (≈ 1.16 µM) in experiment [4]; 8 µg/mL (≈ 18.6 µM) in the experiment with Escherichia coli. The minimal inhibitory concentration (MIC) in the experiment on Pseudomonas aeruginosa was 16 µg/mL (≈ 37.2 µM); against Staphylococcus aureus [5], at most 0.03 µg/mL; with Acinetobacter baumannii, 16 µg/mL (≈ 37.2 µM); with Serratia marcescens, 16 µg/mL (≈ 37.2 µM); with Staphylococcus aureus [6] it was 0.5 µg/mL (≈ 1.16 µM). In [7], the concentration for an effect of 90% (IC90) was 100 µM.

One may read the MIC as the lowest concentration that inhibits growth of the organism. The IC90 is the concentration at which the effect reaches the 90% level.

The values are drawn from ChEMBL document CHEMBL1629439, “High-throughput identification of antibacterials against methicillin-resistant Staphylococcus aureus (MRSA) and the transglycosylase” (Bioorg Med Chem, 2010).
